Experiment [1] deals with T1, Adenosine receptor A3 (Homo sapiens) (UniProt P0DMS8).
T1 sequence (whole entry): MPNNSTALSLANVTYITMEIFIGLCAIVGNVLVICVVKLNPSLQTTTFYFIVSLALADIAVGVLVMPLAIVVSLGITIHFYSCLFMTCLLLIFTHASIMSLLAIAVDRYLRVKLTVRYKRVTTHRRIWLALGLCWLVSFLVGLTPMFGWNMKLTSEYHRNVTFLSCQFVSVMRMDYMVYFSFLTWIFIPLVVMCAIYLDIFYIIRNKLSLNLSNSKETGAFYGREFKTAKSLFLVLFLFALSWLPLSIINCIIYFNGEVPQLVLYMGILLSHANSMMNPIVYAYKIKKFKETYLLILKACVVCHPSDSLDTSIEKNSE
The experiment can be described thus: Displacement of [125I]N6-(4-amino-3-iodobenzyl)adenosine-50-N-methyluronamide from human recombinant A3AR expressed in CHO cells at 10 uM. The experiment is classed as cell-based. The gist of the method:
(§1)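 Single-concentration radioligand displacement at 10 μM. Membranes came from CHO cells stably expressing human A1AR or A3AR, or HEK293 cells stably expressing human A2AAR. Agonist radioligands were [3H]N6-[(R)-1-methyl-2-phenylethyl]adenosine (A1), [3H]2-[p-(2-carboxyethyl)phenylethylamino]-5′-N-ethylcarboxamidoadenosine (A2A) and [125I]N6-(4-amino-3-iodobenzyl)adenosine-5′-N-methyluronamide (A3). Read-out was percent inhibition of binding.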

Experiment [2] has as its target T2, Adenosine receptor A1 (Homo sapiens) (UniProt P30542).
T2 sequence (whole entry): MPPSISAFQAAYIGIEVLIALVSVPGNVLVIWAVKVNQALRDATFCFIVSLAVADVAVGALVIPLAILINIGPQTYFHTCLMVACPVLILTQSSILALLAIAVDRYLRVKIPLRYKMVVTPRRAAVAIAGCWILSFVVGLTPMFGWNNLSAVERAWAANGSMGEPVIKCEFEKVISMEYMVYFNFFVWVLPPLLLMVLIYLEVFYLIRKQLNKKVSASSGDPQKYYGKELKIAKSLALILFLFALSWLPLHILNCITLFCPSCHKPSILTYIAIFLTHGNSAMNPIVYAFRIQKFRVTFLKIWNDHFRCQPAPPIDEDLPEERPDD
Kind of experiment: Displacement of [3H]N6-[(R)-1-methyl-2-phenylethyl]adenosine from human recombinant A1AR expressed in CHO cells at 10 uM. It counts as cell-based. Summed up:
as §1

Experiment [3] addresses Adenosine receptor A2a (Homo sapiens) (UniProt P29274). The experiment can be described thus: Displacement of [3H]2-[p-(2-carboxyethyl)phenylethylamino]-50-N-ethylcarboxamidoadenosine from human recombinant A2AR expressed in HEK293 cells at 10 uM. The experiment is classed as cell-based. Summed up:
as §1

Experiment [4] shares this target. Kind of experiment: Displacement of [3H]2-[p-(2-carboxyethyl)phenylethylamino]-50-N-ethylcarboxamidoadenosine from human recombinant A2AR expressed in HEK293 cells at 50 uM. It counts as cell-based. Summed up:
(§2)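 Percent inhibition of agonist radioligand binding measured at a single 50 μM test concentration. A1: CHO cell membranes with stably expressed human A1AR and [3H]N6-[(R)-1-methyl-2-phenylethyl]adenosine. A2A: HEK293 cell membranes with stably expressed human A2AAR and [3H]2-[p-(2-carboxyethyl)phenylethylamino]-5′-N-ethylcarboxamidoadenosine.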

In experiment [5] the target is T2, Adenosine receptor A1 (Homo sapiens). The experiment can be described thus: Displacement of [3H]N6-[(R)-1-methyl-2-phenylethyl]adenosine from human recombinant A1AR expressed in CHO cells at 50 uM. It counts as cell-based. The gist of the method: as §2
Experiment [6] addresses T1, Adenosine receptor A3 (Homo sapiens). The experiment can be described thus: Modulatory activity at human recombinant A3AR expressed in CHO cells assessed as inhibition of forskolin-induced stimulation of cAMP production. The experiment is classed as functional, cell-based. Summed up: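 CHO cells stably expressing human A3AR were plated and grown 24 h, then washed in DMEM with 50 mM HEPES, pH 7.4. Compounds and/or agonist were added with rolipram (10 μM) and adenosine deaminase (3 units/mL). Forskolin (10 μM) was added at 45 min and incubation ran 15 more min. Cells were lysed in 0.1 M HCl. cAMP was measured by competitive binding of [3H]cAMP (2 nM) to protein kinase A, with a cAMP standard curve, filtration and scintillation counting.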

Experiment [7] deals with T3, Adenosine receptor A3 (Homo sapiens, UniProt P0DMS8).
T3 sequence (P0DMS8 whole entry): T1 sequence (whole entry)
Kind of experiment: Displacement of [125I]N6-(4-amino-3-iodobenzyl)adenosine-50-N-methyluronamide from human recombinant A3AR expressed in CHO cells. The experiment is classed as cell-based. Summed up:
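Competition binding used membranes of CHO cells stably expressing human A3AR and the agonist radioligand [125I]N6-(4-amino-3-iodobenzyl)adenosine-5′-N-methyluronamide. IC50 values from competition curves were converted to Ki by Cheng-Prusoff. Values are mean ± S.E.M.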

Experiment [8] addresses T3, Adenosine receptor A3. The experiment can be described thus: (§3) Agonist activity at human recombinant A3AR expressed in CHO cells assessed as inhibition of forskolin-induced stimulation of cAMP production. It counts as functional, cell-based.
In experiment [9] the target is T1, Adenosine receptor A3 (Homo sapiens). The experiment is described as §3. It counts as functional, cell-based.

Structures are written as SMILES. Calls of active or inactive are those of the source. The rule behind the calls is not given here.

Sequence of Adenosine receptor A2a (Homo sapiens) (P29274 whole entry): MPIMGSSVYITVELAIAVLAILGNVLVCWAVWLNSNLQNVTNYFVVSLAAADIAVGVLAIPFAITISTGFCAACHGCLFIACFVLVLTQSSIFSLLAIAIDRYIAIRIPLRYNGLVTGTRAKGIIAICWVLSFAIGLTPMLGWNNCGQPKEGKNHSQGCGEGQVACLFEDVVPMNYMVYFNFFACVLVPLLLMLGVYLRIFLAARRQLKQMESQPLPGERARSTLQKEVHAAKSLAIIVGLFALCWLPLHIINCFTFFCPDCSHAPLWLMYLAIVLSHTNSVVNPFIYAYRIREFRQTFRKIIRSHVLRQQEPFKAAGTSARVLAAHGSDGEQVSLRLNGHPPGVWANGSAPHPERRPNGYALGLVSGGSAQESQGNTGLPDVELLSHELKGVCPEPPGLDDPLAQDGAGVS

Regarding `CNC(=O)OC[C@@]1(O)CO[C@@H](n2cnc3c(N)ncnc32)[C@@H]1O`, the results for the inhibition in [1], in experiment [2] and in experiment [3] were 26%, 12% and 10%, respectively.
On to `Nc1ncnc2c1ncn2[C@@H]1OC[C@H](CO)[C@H]1O`, for which the values for the inhibition in [1], in experiment [2] and in experiment [3] were 32%, 6% and 19%, respectively.
Take `Nc1ncnc2c1ncn2[C@@H]1OC[C@@](O)(CO)[C@H]1O`: the inhibition amounted to 10% in experiment [1], 64% in experiment [4] and 0% in experiment [5].
In the case of `COc1ccc(Cl)cc1CNc1ncnc2c1ncn2[C@@H]1OC[C@](O)(CO)[C@H]1O`, the inhibition came to 12% in [2] and 17% in experiment [3]. Also, in experiment [6], the result was inactive. On Adenosine receptor A3 [7], the Ki worked out at 978 nM.
As to `OC[C@@]1(O)CO[C@@H](n2cnc3c(NCc4cccc(I)c4)ncnc32)[C@@H]1O`, the inhibition in experiment [1] was found to be 48%; in experiment [2], 27%; in experiment [3], 17%.
For `Nc1ncnc2c1ncn2[C@H]1C[C@H](CO)CO1`, the figures for the inhibition in experiment [1] and in experiment [5] were 7% and 0%, respectively.
Take `CCNC(=O)OC[C@]1(O)CO[C@@H](n2cnc3c(N)ncnc32)[C@@H]1O`: the inhibition was found to be 6% in experiment [1], 9% in experiment [2] and 12% in experiment [3].
As to `CCNC(=O)OC[C@@H]1CO[C@@H](n2cnc3c(N)ncnc32)[C@@H]1O`, the inhibition in [1] amounted to 8%; in experiment [2] it was 7%; in [3], 2%.
For the compound `Nc1ncnc2c1ncn2[C@H]1C[C@@H](CO)CO1`, the inhibition in experiment [1] was determined as 31%; in experiment [2], 10%; in experiment [3] it was 15%.
The matching figures for `OC[C@]1(O)CO[C@@H](n2cnc3c(NCc4cccc(Cl)c4)ncnc32)[C@@H]1O`: 44%, 19% and 15%.
On to `Nc1ncnc2c1ncn2[C@@H]1OC[C@@H](CO)[C@H]1O`, for which the results for the inhibition in experiment [1], in [4] and in experiment [5] were 7%, 76% and 74%, respectively.
As to `Nc1ncnc2c1ncn2[C@@H]1OC[C@](O)(CO)[C@H]1O`, the results for the inhibition in experiment [1], in experiment [2] and in experiment [3] were 35%, 6% and 19%, respectively.
As to `CCNC(=O)[C@@H]1CO[C@@H](n2cnc3c(N)ncnc32)[C@@H]1O`, the inhibition in [1] was determined as 10%; in experiment [2], 8%; in experiment [3], 9%.
`Nc1c2ncn([C@@H]3OC[C@@](O)(CO)[C@H]3O)c2nc[n+]1Cc1cccc(Cl)c1`: the inhibition in experiment [1] stood at 3%; in [2], 6%; in experiment [3], 12%.
As to `COc1ccc(Cl)cc1CNc1ncnc2c1ncn2[C@@H]1OC[C@@](O)(CO)[C@H]1O`, the IC50 on Adenosine receptor A3 [8] came to 1560 nM. Moreover, the maximal effect (Emax) in experiment [9] came to 50.9%. Moreover, the results for the inhibition in experiment [2] and in [3] were 13% and 14%, respectively. The Ki at Adenosine receptor A3 [7] amounted to 3070 nM.
As for `OC[C@]1(O)CO[C@@H](n2cnc3c(NCc4cccc(I)c4)ncnc32)[C@@H]1O`, the results for the inhibition in experiment [1], in experiment [2] and in [3] were 45%, 35% and 22%, respectively.
`OC[C@@]1(O)CO[C@@H](n2cnc3c(NCc4cccc(Cl)c4)ncnc32)[C@@H]1O`: the inhibition came out at 43% in [1], 10% in [2] and 10% in experiment [3].

These data come from ChEMBL document CHEMBL3351911, “Synthesis and evaluation of N⁶-substituted apioadenosines as potential adenosine A₃ receptor modulators” (Bioorg Med Chem, 2014).
